Measurements taken from ChEMBL document CHEMBL2069193 (Bioorg Med Chem Lett, 2012).

Legend:
[1] = system: CHO; test: Cytotoxicity against CHO cells; type: cell-based; conditions: Cricetulus griseus
[2] = system: LAD2; test: Inhibition of human LAD2 cells degranulation preincubated for 30 mins before streptavidin stimulation measured after 30 mins by measuring beta-hexosaminidase activity; type: functional, cell-based
How it was run: (§1)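 LAD2 mast cells sensitized overnight at 37 °C, 5% CO2 with 100 ng/ml biotin-IgE in StemPro-34 growth medium with 2 mM glutamine and 100 ng/ml SCF. They were washed into release buffer, plated at 10,000 cells/well, given drug for 30 min, then 125 ng/ml streptavidin for 30 min. Supernatant and freeze-thaw lysate were incubated 90 min at 37 °C with 1 mM p-nitrophenyl-N-acetyl-D-glucosamide, citrate pH 4.5.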

[3] = system: LAD2; test: Inhibition of human LAD2 cells degranulation at 1 uM preincubated for 30 mins before streptavidin stimulation measured after 30 mins by measuring beta-hexosaminidase activity; type: functional; how it was run: as §1
[4] = target: Tyrosine-protein kinase HCK (Homo sapiens) (UniProt P08631); test: Inhibition of human Hck at 1 uM
[5] = target: Tyrosine-protein kinase Lyn (Homo sapiens) (UniProt P07948); test: Inhibition of human Lyn at 1 uM
[6] = target: Receptor-type tyrosine-protein kinase FLT3 (Homo sapiens) (UniProt P36888); test: Inhibition of human Flt3 at 1 uM
[7] = target: Glycogen synthase kinase-3 alpha (Homo sapiens) (UniProt P49840); test: Inhibition of human GSK3alpha at 1 uM
[8] = target: Dual specificity mitogen-activated protein kinase kinase 6 (Homo sapiens) (UniProt P52564); test: Inhibition of human MKK6 at 1 uM
[9] = target: High affinity nerve growth factor receptor (Homo sapiens) (UniProt P04629); test: Inhibition of human TrkA at 1 uM
[10] = target: Calcium/calmodulin-dependent protein kinase type II subunit delta (Homo sapiens) (UniProt Q13557); test: Inhibition of human CaMK2delta at 1 uM
[11] = target: Vascular endothelial growth factor receptor 1 (Homo sapiens) (UniProt P17948); test: Inhibition of human Flt1 at 1 uM
[12] = target: Focal adhesion kinase 1 (Homo sapiens) (UniProt Q05397); test: Inhibition of human FAK at 1 uM
[13] = target: Tyrosine-protein kinase receptor UFO (Homo sapiens) (UniProt P30530); test: Inhibition of human Axl at 1 uM
[14] = target: Mitogen-activated protein kinase kinase kinase 7 (Homo sapiens) (UniProt O43318); test: Inhibition of human TAK1 at 1 uM
[15] = target: MAP kinase-activated protein kinase 5 (Homo sapiens) (UniProt Q8IW41); test: Inhibition of human PRAK at 1 uM
[16] = target: Casein kinase I isoform delta (Homo sapiens) (UniProt P48730); test: Inhibition of human CK1delta at 1 uM
[17] = target: Cyclin-dependent kinase 1/cyclin B1 (Homo sapiens) (UniProt P06493+P14635); test: Inhibition of human CDK1/cyclinB at 1 uM; type: protein-complex assay
[18] = target: Mitogen-activated protein kinase 10 (Homo sapiens) (UniProt P53779); test: Inhibition of human JNK3 at 1 uM
[19] = target: Proto-oncogene tyrosine-protein kinase receptor Ret (Homo sapiens) (UniProt P07949); test: Inhibition of human Ret at 1 uM
[20] = target: Serine/threonine-protein kinase pim-1 (Homo sapiens) (UniProt P11309); test: Inhibition of human Pim-1 at 1 uM
[21] = target: Inhibitor of nuclear factor kappa-B kinase subunit beta (Homo sapiens) (UniProt O14920); test: Inhibition of human IKKbeta at 1 uM
[22] = target: Rho-associated protein kinase 2 (Homo sapiens) (UniProt O75116); test: Inhibition of human ROCK2 at 1 uM
[23] = target: Hepatocyte growth factor receptor (Homo sapiens) (UniProt P08581); test: Inhibition of human Met at 1 uM
[24] = target: Protein kinase C gamma type (Homo sapiens) (UniProt P05129); test: Inhibition of human PKCgamma at 1 uM
[25] = target: Tyrosine-protein kinase ZAP-70 (Homo sapiens) (UniProt P43403); test: Inhibition of human ZAP70 at 1 uM
[26] = target: Protein kinase C epsilon type (Homo sapiens) (UniProt Q02156); test: Inhibition of human PKCepsilon at 1 uM
[27] = target: 3-phosphoinositide-dependent protein kinase 1 (PDPK1) (Homo sapiens) (UniProt O15530); test: Inhibition of human PDK1 at 1 uM
[28] = target: Tyrosine-protein kinase Fyn (Homo sapiens) (UniProt P06241); test: Inhibition of human Fyn at 1 uM
[29] = target: ALK tyrosine kinase receptor (Homo sapiens) (UniProt Q9UM73); test: Inhibition of human Alk at 1 uM
[30] = target: Ribosomal protein S6 kinase alpha-6 (Homo sapiens) (UniProt Q9UK32); test: Inhibition of human Rsk4 at 1 uM
[31] = target: Tyrosine-protein kinase Lck (Homo sapiens) (UniProt P06239); test: Inhibition of human Lck at 1 uM
[32] = target: Tyrosine-protein kinase BTK (Homo sapiens) (UniProt Q06187); test: Inhibition of human BTK at 1 uM
[33] = target: Fibroblast growth factor receptor 3 (Homo sapiens) (UniProt P22607); test: Inhibition of human FGFR3 at 1 uM
[34] = target: Tyrosine-protein kinase Yes (Homo sapiens) (UniProt P07947); test: Inhibition of human Yes at 1 uM
[35] = target: Tyrosine-protein kinase Fgr (Homo sapiens) (UniProt P09769); test: Inhibition of human Fgr at 1 uM
[36] = target: Protein-tyrosine kinase 2-beta (Homo sapiens) (UniProt Q14289); test: Inhibition of human Pyk2 at 1 uM
[37] = target: Protein kinase C beta type (Homo sapiens) (UniProt P05771); test: Inhibition of human PKCbeta2 at 1 uM
[38] = target: Macrophage colony-stimulating factor 1 receptor (Homo sapiens) (UniProt P07333); test: Inhibition of human Fms at 1 uM
[39] = target: Aurora kinase A (Homo sapiens) (UniProt O14965); test: Inhibition of human Aurora-A at 1 uM
[40] = target: Glycogen synthase kinase-3 beta (Homo sapiens) (UniProt P49841); test: Inhibition of human GSK3beta at 1 uM
[41] = target: Proto-oncogene tyrosine-protein kinase Src (Homo sapiens) (UniProt P12931); test: Inhibition of human cSRC at 1 uM
[42] = target: Serine/threonine-protein kinase Chk1 (Homo sapiens) (UniProt O14757); test: Inhibition of human CHK1 at 1 uM
[43] = target: Tyrosine-protein kinase ITK/TSK (Homo sapiens) (UniProt Q08881); test: Inhibition of human Itk at 1 uM

Sequence of Mitogen-activated protein kinase kinase kinase 7 (Homo sapiens) (O43318 whole entry): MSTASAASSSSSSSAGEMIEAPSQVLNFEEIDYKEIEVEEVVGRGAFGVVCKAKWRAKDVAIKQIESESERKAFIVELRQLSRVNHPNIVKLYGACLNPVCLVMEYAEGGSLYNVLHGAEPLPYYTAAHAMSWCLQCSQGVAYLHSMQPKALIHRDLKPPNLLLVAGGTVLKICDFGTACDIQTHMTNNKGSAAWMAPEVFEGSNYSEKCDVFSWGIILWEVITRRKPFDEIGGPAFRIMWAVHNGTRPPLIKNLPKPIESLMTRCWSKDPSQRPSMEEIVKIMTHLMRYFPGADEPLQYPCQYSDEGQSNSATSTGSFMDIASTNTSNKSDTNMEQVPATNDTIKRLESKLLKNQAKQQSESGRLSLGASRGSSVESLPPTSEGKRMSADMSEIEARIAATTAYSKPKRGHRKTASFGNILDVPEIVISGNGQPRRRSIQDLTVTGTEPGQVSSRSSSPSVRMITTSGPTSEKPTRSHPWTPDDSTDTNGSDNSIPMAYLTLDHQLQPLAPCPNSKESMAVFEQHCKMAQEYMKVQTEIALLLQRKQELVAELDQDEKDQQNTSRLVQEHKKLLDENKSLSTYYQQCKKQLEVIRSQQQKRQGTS
Sequence of Tyrosine-protein kinase HCK (Homo sapiens) (P08631 2-526 limits assumed): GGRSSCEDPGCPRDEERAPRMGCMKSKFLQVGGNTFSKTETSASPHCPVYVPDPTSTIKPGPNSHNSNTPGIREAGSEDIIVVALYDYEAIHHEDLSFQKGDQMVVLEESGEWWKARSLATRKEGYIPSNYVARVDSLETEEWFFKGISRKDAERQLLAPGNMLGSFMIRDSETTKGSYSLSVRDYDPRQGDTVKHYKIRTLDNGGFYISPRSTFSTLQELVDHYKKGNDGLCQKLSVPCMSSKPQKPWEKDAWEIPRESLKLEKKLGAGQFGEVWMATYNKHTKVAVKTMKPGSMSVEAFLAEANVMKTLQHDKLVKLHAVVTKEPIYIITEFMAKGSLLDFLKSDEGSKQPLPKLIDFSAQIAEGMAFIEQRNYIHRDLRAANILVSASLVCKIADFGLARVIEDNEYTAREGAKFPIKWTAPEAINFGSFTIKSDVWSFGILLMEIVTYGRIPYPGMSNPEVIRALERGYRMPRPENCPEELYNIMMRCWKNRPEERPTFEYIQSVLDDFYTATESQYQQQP
Sequence of Calcium/calmodulin-dependent protein kinase type II subunit delta (Homo sapiens) (Q13557 whole entry): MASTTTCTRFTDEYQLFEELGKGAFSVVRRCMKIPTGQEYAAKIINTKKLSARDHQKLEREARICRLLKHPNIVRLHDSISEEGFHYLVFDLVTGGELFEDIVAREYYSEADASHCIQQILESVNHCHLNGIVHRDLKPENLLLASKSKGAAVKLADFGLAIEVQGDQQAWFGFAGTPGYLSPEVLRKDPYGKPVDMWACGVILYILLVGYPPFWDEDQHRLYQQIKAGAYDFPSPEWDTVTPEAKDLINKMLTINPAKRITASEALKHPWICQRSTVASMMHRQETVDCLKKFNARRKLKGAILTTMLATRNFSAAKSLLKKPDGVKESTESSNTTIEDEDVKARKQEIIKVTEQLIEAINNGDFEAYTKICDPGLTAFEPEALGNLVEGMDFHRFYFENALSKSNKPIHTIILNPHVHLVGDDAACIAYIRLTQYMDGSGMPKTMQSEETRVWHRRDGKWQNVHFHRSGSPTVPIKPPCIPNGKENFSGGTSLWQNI
Sequence of Tyrosine-protein kinase Lyn (Homo sapiens) (P07948 2-512 limits assumed): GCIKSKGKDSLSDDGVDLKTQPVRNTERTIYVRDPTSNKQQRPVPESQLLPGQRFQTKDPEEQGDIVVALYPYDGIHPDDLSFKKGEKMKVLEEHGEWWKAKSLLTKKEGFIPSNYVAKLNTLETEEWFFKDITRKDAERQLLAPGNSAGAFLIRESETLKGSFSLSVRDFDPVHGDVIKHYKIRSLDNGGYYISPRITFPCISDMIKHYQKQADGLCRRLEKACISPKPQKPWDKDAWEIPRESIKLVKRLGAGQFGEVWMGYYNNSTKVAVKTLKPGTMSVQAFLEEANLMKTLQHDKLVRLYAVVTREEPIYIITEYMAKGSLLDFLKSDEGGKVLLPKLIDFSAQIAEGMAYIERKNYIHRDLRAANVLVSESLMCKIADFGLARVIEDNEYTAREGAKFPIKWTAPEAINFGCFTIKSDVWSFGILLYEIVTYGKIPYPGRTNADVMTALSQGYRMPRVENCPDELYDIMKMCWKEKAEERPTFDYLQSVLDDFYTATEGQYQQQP
Sequence of Tyrosine-protein kinase Fgr (Homo sapiens) (P09769 2-529 limits assumed): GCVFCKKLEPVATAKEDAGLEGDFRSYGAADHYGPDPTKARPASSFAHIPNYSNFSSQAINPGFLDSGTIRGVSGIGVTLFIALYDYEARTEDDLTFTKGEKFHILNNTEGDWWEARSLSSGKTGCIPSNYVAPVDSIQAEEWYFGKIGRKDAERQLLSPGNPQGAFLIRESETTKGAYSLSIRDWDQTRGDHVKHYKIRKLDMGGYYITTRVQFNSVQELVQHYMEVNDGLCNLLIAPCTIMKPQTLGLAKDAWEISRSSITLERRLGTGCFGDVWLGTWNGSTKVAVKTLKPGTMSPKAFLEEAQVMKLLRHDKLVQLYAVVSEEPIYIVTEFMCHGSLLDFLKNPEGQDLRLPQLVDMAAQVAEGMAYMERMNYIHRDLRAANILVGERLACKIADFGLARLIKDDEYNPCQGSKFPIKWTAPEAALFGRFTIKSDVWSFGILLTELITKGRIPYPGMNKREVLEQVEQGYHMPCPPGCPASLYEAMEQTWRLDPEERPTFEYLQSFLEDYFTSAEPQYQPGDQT
Sequence of Dual specificity mitogen-activated protein kinase kinase 6 (Homo sapiens) (P52564 whole entry): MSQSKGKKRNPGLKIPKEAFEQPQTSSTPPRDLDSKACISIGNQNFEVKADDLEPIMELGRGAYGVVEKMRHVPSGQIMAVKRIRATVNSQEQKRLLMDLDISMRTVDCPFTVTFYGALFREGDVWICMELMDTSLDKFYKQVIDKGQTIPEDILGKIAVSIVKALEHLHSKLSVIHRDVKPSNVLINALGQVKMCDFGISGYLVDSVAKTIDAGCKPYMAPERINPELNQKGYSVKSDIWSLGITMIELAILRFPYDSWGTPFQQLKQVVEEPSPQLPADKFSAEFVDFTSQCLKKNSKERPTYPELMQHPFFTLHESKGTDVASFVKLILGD
Sequence of Glycogen synthase kinase-3 alpha (Homo sapiens) (P49840 2-483 limits assumed): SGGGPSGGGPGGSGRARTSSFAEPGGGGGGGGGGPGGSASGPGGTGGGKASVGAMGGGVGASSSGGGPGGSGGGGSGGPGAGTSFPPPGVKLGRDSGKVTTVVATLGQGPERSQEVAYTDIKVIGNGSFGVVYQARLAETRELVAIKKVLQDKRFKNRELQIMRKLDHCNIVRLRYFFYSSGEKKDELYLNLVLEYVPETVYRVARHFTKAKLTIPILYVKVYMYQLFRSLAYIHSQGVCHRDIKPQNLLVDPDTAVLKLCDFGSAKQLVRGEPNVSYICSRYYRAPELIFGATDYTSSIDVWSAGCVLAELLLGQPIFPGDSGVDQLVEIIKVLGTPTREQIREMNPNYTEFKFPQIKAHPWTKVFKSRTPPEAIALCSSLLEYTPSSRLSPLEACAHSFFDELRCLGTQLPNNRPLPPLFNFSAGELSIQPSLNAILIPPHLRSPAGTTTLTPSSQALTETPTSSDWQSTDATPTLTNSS
Sequence of Tyrosine-protein kinase ZAP-70 (Homo sapiens) (P43403 whole entry): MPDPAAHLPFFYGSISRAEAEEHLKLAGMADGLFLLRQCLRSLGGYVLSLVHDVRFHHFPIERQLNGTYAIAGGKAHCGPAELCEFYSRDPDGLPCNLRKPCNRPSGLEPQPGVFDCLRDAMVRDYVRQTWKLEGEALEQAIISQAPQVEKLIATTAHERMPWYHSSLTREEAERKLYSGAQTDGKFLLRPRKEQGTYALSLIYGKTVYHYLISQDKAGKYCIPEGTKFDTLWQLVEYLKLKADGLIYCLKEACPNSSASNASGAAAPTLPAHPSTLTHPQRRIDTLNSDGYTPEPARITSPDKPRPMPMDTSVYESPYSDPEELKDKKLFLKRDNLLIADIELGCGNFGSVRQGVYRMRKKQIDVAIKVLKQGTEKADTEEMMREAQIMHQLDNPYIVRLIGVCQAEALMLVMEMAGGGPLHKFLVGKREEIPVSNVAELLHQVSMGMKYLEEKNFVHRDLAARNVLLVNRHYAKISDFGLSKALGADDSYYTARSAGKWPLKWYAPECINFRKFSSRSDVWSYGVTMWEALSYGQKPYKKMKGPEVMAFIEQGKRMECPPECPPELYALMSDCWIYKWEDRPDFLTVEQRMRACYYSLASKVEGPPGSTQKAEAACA
Sequence of Tyrosine-protein kinase Lck (Homo sapiens) (P06239 2-509 limits assumed): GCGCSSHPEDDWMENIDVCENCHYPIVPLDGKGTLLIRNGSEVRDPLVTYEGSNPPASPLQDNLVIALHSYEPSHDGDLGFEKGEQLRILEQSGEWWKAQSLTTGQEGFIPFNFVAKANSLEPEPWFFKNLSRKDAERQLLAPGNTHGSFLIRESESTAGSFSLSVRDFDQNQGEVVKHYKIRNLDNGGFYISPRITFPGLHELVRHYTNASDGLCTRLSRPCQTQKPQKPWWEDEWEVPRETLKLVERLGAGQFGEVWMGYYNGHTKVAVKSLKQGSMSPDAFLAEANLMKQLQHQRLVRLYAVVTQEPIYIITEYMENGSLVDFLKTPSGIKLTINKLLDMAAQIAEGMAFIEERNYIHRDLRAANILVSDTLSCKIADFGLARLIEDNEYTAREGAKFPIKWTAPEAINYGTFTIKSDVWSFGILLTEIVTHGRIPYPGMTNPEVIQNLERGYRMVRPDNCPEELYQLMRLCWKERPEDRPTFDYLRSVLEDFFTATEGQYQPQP
Sequence of Serine/threonine-protein kinase pim-1 (Homo sapiens) (P11309 whole entry, looked up): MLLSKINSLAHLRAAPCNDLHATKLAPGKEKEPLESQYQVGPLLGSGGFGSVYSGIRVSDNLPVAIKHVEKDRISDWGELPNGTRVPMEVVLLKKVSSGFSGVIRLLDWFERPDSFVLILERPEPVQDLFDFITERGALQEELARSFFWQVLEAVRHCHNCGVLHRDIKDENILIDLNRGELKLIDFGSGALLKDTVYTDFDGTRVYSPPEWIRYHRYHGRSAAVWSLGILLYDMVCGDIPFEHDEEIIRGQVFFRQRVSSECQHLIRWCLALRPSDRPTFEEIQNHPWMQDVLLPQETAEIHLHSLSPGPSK

`O=C(O)c1ccc(C(=O)Nc2cc(Nc3cnccn3)nc(-c3ccnc(N4CCNCC4)c3)c2)cc1` was tested, and the IC50 [1] was over 20000 nM and the IC50 [2] was 140 nM.

For `FC(F)(F)c1ccnc(Nc2cccc(-c3cccc(N4CCNCC4)c3)n2)c1`, the IC50 [1] was 1000 nM.

`FC(F)(F)c1ccnc(Nc2cccc(-c3ccnc(N4CCNCC4)c3)n2)c1` was tested, and the IC50 [1] was 1000 nM.

`CC(=O)N1CCC(C(=O)Nc2cc(Nc3cnccn3)nc(-c3ccnc(N4CCNCC4)c3)c2)CC1` gave an IC50 [1] of over 20000 nM and an IC50 [2] of 1000 nM.

`CNc1cc(Nc2cnccn2)nc(-c2ccnc(N3CCNCC3)c2)c1` was tested, and the IC50 [1] was over 20000 nM and the IC50 [2] was 188 nM.

In the case of `O=C(Nc1cc(Nc2cnccn2)nc(-c2ccnc(N3CCNCC3)c2)c1)c1ccc(C(=O)O)nc1`, the IC50 [1] is reported as over 20000 nM and the IC50 [2] is reported as 204 nM.

`Cc1ccnc(Nc2cccc(-c3ccnc(N4CCNCC4)c3)n2)c1` gave an IC50 [1] of 1000 nM.

`Oc1ccc(CNc2cc(Nc3cnccn3)nc(-c3ccnc(N4CCNCC4)c3)c2)cc1` gave an IC50 [1] of over 20000 nM and an IC50 [2] of 585 nM.

Compound `O=C(Cc1cccnc1)Nc1cc(Nc2cnccn2)nc(-c2ccnc(N3CCNCC3)c2)c1` has an IC50 [1] of over 20000 nM and an IC50 [2] of 352 nM.

For `c1cc(Nc2cnccn2)nc(-c2ccnc(N3CCNCC3)c2)c1`, the IC50 [1] was over 15000 nM.

Work on `O=C(Nc1cc(Nc2cnccn2)nc(-c2ccnc(N3CCNCC3)c2)c1)C1CCNCC1` yielded an inhibition at 1 µM [3] of 14% and an IC50 [1] of over 20000 nM.

`Cc1cc(C(=O)Nc2cc(Nc3cnccn3)nc(-c3ccnc(N4CCNCC4)c3)c2)n(C)n1` showed an IC50 [1] of over 20000 nM and an IC50 [2] of 169 nM.

In the case of `O=C(Nc1cc(Nc2cnccn2)nc(-c2ccnc(N3CCNCC3)c2)c1)c1cccnc1`, the IC50 [1] is reported as over 20000 nM and the IC50 [2] is reported as 122 nM.

`Nc1cc(Nc2cnccn2)nc(-c2ccnc(N3CCNCC3)c2)c1` showed an inhibition [4] of over 50%, an inhibition [5] of over 50% and an inhibition [6] of over 50%. The inhibition [7] was over 50%, the inhibition [8] was under 50% and the inhibition [9] was under 50%. It also gave an inhibition [10] of under 50%, an inhibition [11] of under 50% and an inhibition [12] of under 50%. The inhibition [13] was under 50%, the inhibition [14] was under 50% and the inhibition [15] was under 50%. It also gave an inhibition [16] of under 50%, an inhibition [17] of under 50% and an inhibition [18] of under 50%. It also gave an inhibition [19] of over 50%, an inhibition [20] of under 50% and an inhibition [21] of under 50%. The inhibition [22] was under 50%, the inhibition [23] was under 50% and the inhibition [24] was under 50%. The inhibition [25] was under 50%, the inhibition [26] was under 50% and the inhibition [27] was under 50%. The inhibition [28] was under 50%, the inhibition [29] was under 50% and the inhibition [30] was under 50%. The inhibition [31] was over 50%, the inhibition [32] was over 50% and the inhibition [33] was under 50%. The inhibition [34] was over 50%, the inhibition [35] was over 50% and the inhibition [36] was under 50%. It also gave an IC50 [1] of over 20000 nM, an inhibition [37] of under 50% and an inhibition [38] of under 50%. For the same compound, the inhibition [39] was under 50%, the IC50 [2] was 118 nM and the inhibition [40] was under 50%. The inhibition [41] was over 50%, the inhibition [42] was under 50% and the inhibition [43] was over 50%.

`O=C(Nc1cc(Nc2cnccn2)nc(-c2ccnc(N3CCNCC3)c2)c1)c1cncnc1` was tested, and the IC50 [1] was over 20000 nM and the IC50 [2] was 331 nM.

For `c1cc(-c2cccc(Nc3cnccn3)n2)cc(N2CCNCC2)c1`, the IC50 [1] was over 15000 nM.

Work on `O=C(Nc1cc(Nc2cnccn2)nc(-c2ccnc(N3CCNCC3)c2)c1)c1ccccc1` yielded an IC50 [1] of over 20000 nM and an IC50 [2] of 362 nM.
